Consider two molecules from ChEMBL document CHEMBL1126893, “Synthesis and CLOGP correlation of imidooxy anticonvulsants” (J Med Chem, 1993).

The test system of experiment [1] is Mus musculus. Briefly: Time of peak effect of activity of compound was measured by both MES and sc Met test in mice. It is filed as functional. The procedure, abridged: (§1)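 Phase II quantification in mice after ip dosing. ED50 (scMet or MES) measured at the time of peak effect. TD50 (rotorod neurologic deficit) measured at the time of peak neurologic deficit. Medians and 95% confidence limits by the Litchfield-Wilcoxon method. Protective index = TD50/ED50. Time of peak effect determined in the MES or scMet test.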

The subject of experiment [2] is Mus musculus. Put plainly: Time of peak effect of toxicity of compound was measured by both MES and sc Met test in mice. It is filed as functional. The procedure, abridged:
as §1

The next experiment deals with Rattus norvegicus. Put plainly: Effective dose was measured in rat by subcutaneous pentylenetetrazole method by ip administration; NE= Not effective. In kind it is functional, organism-based.

Active and inactive are the calls of the source. The rule behind the calls is not given here.

`CCC1(c2ccccc2)C(=O)NC(=O)NC1=O` [PHENOBARBITAL]: the TPE was 1 toxicity in the experiment with Mus musculus [1] and 0.5 in the experiment on Mus musculus [2].

`O=C1NC(=O)C(c2ccccc2)(c2ccccc2)N1` [PHENYTOIN]: the ED50 result in the experiment with Rattus norvegicus is “inactive”. The values for the TPE with Mus musculus [1] and with Mus musculus [2] were 2 toxicity and 2, respectively.
